# What was measured:
# [1] = biological target: Proto-oncogene tyrosine-protein kinase Src (Homo sapiens, UniProt P12931); experiment: Inhibition of tyrosine kinase c-Src
# Procedure, shortened: (§1)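 Enzyme purification and in vitro kinase assay as previously described. Compounds dissolved in DMSO and diluted in buffer to 1% DMSO final in the assay. IC50 values are averages of at least three determinations.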
# [2] = biological target: Protein kinase C alpha type (Homo sapiens, UniProt P17252); experiment: Inhibition of Protein kinase C alpha
# Procedure, shortened: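 Enzymes purified as previously reported. Compounds were dissolved in DMSO and diluted in buffer to a final assay DMSO of 1%. IC50 values are averages of at least three determinations.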
# NIH3T3 [3] = experiment: Inhibition of PDGF-stimulated tyrosine phosphorylation in BALB/c3T3 cells; type: functional, cell-based; details: Mus musculus
# Procedure, shortened: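 Total cellular tyrosine phosphorylation was stimulated with PDGF in BALB/c 3T3 cells and read by microtiter ELISA. Results are reported as IC50 in µM.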
# [4] = biological target: T1, Epidermal growth factor receptor (Homo sapiens, UniProt P00533); experiment: In vitro inhibitory activity against epidermal growth factor receptor
# T1 sequence (P00533 whole entry): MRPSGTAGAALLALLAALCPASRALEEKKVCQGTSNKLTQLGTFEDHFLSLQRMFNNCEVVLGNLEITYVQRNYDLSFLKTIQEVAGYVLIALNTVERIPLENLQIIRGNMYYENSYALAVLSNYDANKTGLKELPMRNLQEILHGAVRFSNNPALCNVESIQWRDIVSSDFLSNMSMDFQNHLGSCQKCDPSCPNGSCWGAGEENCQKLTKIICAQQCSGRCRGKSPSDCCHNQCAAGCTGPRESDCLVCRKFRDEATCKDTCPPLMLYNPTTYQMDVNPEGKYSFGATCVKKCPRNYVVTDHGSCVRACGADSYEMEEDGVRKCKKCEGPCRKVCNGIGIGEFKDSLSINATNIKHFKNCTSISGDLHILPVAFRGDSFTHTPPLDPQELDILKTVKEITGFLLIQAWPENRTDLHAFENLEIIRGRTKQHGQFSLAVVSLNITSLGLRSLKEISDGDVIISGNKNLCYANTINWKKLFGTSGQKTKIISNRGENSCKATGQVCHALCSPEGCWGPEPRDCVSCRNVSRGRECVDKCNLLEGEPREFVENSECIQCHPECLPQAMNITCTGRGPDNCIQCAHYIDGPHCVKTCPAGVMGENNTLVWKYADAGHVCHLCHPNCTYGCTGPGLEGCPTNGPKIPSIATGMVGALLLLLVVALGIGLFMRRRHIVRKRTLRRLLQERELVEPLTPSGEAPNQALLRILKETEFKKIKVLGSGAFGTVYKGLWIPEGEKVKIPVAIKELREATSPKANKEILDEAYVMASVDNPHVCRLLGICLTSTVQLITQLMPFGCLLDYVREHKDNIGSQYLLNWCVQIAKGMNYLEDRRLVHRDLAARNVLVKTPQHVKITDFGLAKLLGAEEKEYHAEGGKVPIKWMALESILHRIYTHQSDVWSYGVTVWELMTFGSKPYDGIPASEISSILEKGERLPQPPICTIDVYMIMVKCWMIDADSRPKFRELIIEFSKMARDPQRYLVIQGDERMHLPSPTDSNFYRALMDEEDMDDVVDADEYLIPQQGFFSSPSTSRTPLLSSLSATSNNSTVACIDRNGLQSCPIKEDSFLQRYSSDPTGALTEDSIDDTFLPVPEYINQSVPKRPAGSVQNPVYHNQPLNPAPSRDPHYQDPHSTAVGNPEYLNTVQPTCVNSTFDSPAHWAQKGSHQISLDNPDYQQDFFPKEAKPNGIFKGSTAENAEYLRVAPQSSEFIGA
# [5] = biological target: T1, Epidermal growth factor receptor; experiment: Inhibition of EGF-stimulated tyrosine phosphorylation in A431 cells expressing EGF-R
# Balb/MK = experiment: Inhibition of proliferation of EGF-dependent BALB/MK cells; type: functional, cell-based; details: Mus musculus
# [6] = biological target: Tyrosine-protein kinase ABL (Homo sapiens, UniProt P00519+P42684); experiment: Inhibition of tyrosine kinase v-Abl; type: protein assay; procedure, shortened: as §1
# NIH3T3 [7] = experiment: Inhibition of PDGF-induced c-fos mRNA expression in BALB/c 3T3 cells; type: functional, cell-based; details: Mus musculus
# Sequence of Proto-oncogene tyrosine-protein kinase Src (P12931 2-536 limits assumed): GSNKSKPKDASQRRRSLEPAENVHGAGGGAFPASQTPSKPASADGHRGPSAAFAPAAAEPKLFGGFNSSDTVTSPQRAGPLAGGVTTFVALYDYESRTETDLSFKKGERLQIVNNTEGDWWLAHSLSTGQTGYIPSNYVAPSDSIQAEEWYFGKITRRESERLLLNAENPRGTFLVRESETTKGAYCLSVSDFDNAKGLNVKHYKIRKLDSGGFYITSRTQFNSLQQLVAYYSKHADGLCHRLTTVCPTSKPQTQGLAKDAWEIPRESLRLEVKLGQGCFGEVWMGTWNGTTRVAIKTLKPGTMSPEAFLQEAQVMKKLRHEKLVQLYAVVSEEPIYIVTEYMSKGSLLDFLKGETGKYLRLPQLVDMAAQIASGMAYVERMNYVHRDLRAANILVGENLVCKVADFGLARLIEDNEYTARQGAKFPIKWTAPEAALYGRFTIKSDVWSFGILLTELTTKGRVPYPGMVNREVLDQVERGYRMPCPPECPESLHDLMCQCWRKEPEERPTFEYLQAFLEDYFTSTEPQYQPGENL
Structure (SMILES),IC50 [1],IC50 [2],IC50 [4],IC50 (Balb/MK),IC50 [6],further results
Cc1[nH]c2ncnc(Nc3ccccc3)c2c1C,> 100 µM,75 µM,–,–,–,IC50 (NIH3T3 [3]): > 10 µM
Cc1[nH]c2ncnc(Nc3ccc(Cl)cc3)c2c1C,–,–,> 50000 nM,–,–,–
Cc1[nH]c2ncnc(Nc3cccc(C(=O)O)c3)c2c1C,–,–,16300 nM,–,–,–
CCc1ccccc1Nc1ncnc2[nH]c(C)c(C)c12,–,–,> 100000 nM,–,–,–
Cc1[nH]c2ncnc(Nc3cccc(F)c3)c2c1C,> 100 µM,> 100 µM,–,29.9 µM,99 µM,IC50 [5]: > 100 µM
c1ccc(Nc2ncnc3[nH]c4c(c23)CCCC4)cc1,> 100 µM,> 100 µM,–,–,> 100 µM,IC50 (NIH3T3 [3]): > 10 µM
Cc1cccc(Nc2ncnc3[nH]c(C)c(C)c23)c1,> 100 µM,> 100 µM,–,7.2 µM,5.3 µM,IC50 [5]: > 100 µM
CCc1ccc(Nc2ncnc3[nH]c4c(c23)CCCC4)cc1,–,–,> 50000 nM,–,–,–
Clc1cccc(Nc2ncnc3[nH]c4c(c23)CCCC4)c1,> 100 µM,> 100 µM,–,0.98 µM,> 100 µM,IC50 (NIH3T3 [7]): > 100 µM; IC50 (NIH3T3 [3]): > 10 µM
Cc1cccc(Nc2ncnc3[nH]c4c(c23)CCCC4)c1,> 100 µM,> 100 µM,–,> 50 µM,> 100 µM,IC50 (NIH3T3 [3]): > 10 µM; IC50 [5]: > 100 µM
CCc1ccc(Nc2ncnc3[nH]c(C)c(C)c23)cc1,–,–,77500 nM,–,–,–
COc1cccc(Nc2ncnc3[nH]c(C)c(C)c23)c1,–,–,1200 nM,–,–,–
Cc1[nH]c2ncnc(N(C)c3cccc(Cl)c3)c2c1C,–,–,500 nM,–,–,–
Cc1[nH]c2ncnc(Oc3cccc(Cl)c3)c2c1C,–,–,2500 nM,–,–,–
O=C(O)c1cccc(Nc2ncnc3[nH]c4c(c23)CCCC4)c1,–,–,25700 nM,–,–,–
COc1cccc(Nc2ncnc3[nH]c4c(c23)CCCC4)c1,–,–,860 nM,–,–,–
Cc1c(-c2ccccc2)[nH]c2ncnc(Nc3cccc(Cl)c3)c12,> 100 µM,> 100 µM,10 nM,> 50 µM,> 100 µM,IC50 (NIH3T3 [3]): > 10 µM; IC50 [5]: 6 µM

Structure (SMILES),IC50 [1],IC50 [2],IC50 [4],IC50 (Balb/MK),IC50 [6],further results
Clc1cccc(Nc2ncnc3[nH]c4ccccc4c23)c1,> 100 µM,> 100 µM,6 nM,0.47 µM,30 µM,IC50 (NIH3T3 [7]): > 100 µM; IC50 [5]: 0.12 µM
Cc1ccc(Nc2ncnc3[nH]c(C)c(C)c23)cc1,–,–,2100 nM,–,–,–
Cc1nc(Nc2cccc(Cl)c2)c2c(C)c(C)[nH]c2n1,–,–,> 100000 nM,–,–,–
Cc1[nH]c2ncnc(Nc3cccc(Cl)c3)c2c1C,> 100 µM,> 100 µM,–,–,40.5 µM,IC50 (NIH3T3 [7]): > 100 µM
Cc1[nH]c2ncnc(Nc3ccccc3Cl)c2c1C,–,–,75100 nM,–,–,–
Cc1[nH]c2ncnc(Nc3cccc(C#N)c3)c2c1C,–,–,200 nM,–,–,–
CCOC(=O)c1cccc(Nc2ncnc3[nH]c(C)c(C)c23)c1,–,–,> 100000 nM,–,–,–
Cc1[nH]c2ncnc(Nc3cccc(Cl)c3)c2c1-c1ccccc1,> 100 µM,–,230 nM,38.3 µM,> 100 µM,IC50 [5]: 6 µM
Cc1[nH]c2ncnc(Nc3cccc(Br)c3)c2c1C,> 100 µM,> 100 µM,–,1.4 µM,2.3 µM,IC50 (NIH3T3 [7]): > 100 µM; IC50 (NIH3T3 [3]): > 10 µM; IC50 [5]: 1.5 µM
Cc1[nH]c2ncnc(NC3CCCCC3)c2c1C,–,–,6920 nM,–,–,–
Clc1cccc(Nc2ncnc3[nH]c(-c4ccccc4)c(-c4ccccc4)c23)c1,> 100 µM,–,–,> 50 µM,> 100 µM,IC50 (NIH3T3 [3]): > 10 µM
Oc1cccc(Nc2ncnc3[nH]c4c(c23)CCCC4)c1,–,–,420 nM,–,–,–
Cc1[nH]c2ncnc(Nc3cccc(C(F)(F)F)c3)c2c1C,–,–,1900 nM,–,–,–
Cc1[nH]c2ncnc(NCc3ccccc3)c2c1C,–,–,1080 nM,–,–,–
Cc1[nH]c2ncnc(Nc3cccc(O)c3)c2c1C,–,–,1250 nM,–,–,–
Brc1cccc(Nc2ncnc3[nH]c4c(c23)CCCC4)c1,> 100 µM,> 100 µM,–,1.4 µM,> 100 µM,IC50 (NIH3T3 [7]): > 100 µM; IC50 (NIH3T3 [3]): > 10 µM; IC50 [5]: 0.4 µM

# — ChEMBL document CHEMBL1129072, “4-(Phenylamino)pyrrolopyrimidines: potent and selective, ATP site directed inhibitors of the EGF-receptor protein tyrosine kinase” (J Med Chem, 1996)
